Results published in PubChem BioAssay.
Active and inactive are the calls of the source.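 How the source made its calls, unless noted: active means viability at or below 30% in both replicate assays; inconclusive means viability at or below 30% in just one of the two assays; inactive means the rest.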

Experiments:
[1] = Her2 expression decrease, cell viability multiplex – SKBR3 breast tumor cells, AlphaScreen, ATP viability, primary screen (AID 461;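 active means Her2 level under about 52% in both replicate screens, with viability over 70% of control, limit read from the data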;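 on Her2 level: lower value means less Her2 protein in the cells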;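 on viability: percent of carrier control wells set as 100% viability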); settings: SKBR3 Her2 protein level, 18-24 h, measured here: SKBR3 viability, ATP luminescence, at 10 µM
[2] = molecular target: Receptor tyrosine-protein kinase erbB-2 (Homo sapiens) (UniProt P04626); experiment: as above; settings: 18-24 h, at 10 µM, stronger effect = lower value
Sequence of Receptor tyrosine-protein kinase erbB-2 (Homo sapiens) (P04626 whole entry, looked up): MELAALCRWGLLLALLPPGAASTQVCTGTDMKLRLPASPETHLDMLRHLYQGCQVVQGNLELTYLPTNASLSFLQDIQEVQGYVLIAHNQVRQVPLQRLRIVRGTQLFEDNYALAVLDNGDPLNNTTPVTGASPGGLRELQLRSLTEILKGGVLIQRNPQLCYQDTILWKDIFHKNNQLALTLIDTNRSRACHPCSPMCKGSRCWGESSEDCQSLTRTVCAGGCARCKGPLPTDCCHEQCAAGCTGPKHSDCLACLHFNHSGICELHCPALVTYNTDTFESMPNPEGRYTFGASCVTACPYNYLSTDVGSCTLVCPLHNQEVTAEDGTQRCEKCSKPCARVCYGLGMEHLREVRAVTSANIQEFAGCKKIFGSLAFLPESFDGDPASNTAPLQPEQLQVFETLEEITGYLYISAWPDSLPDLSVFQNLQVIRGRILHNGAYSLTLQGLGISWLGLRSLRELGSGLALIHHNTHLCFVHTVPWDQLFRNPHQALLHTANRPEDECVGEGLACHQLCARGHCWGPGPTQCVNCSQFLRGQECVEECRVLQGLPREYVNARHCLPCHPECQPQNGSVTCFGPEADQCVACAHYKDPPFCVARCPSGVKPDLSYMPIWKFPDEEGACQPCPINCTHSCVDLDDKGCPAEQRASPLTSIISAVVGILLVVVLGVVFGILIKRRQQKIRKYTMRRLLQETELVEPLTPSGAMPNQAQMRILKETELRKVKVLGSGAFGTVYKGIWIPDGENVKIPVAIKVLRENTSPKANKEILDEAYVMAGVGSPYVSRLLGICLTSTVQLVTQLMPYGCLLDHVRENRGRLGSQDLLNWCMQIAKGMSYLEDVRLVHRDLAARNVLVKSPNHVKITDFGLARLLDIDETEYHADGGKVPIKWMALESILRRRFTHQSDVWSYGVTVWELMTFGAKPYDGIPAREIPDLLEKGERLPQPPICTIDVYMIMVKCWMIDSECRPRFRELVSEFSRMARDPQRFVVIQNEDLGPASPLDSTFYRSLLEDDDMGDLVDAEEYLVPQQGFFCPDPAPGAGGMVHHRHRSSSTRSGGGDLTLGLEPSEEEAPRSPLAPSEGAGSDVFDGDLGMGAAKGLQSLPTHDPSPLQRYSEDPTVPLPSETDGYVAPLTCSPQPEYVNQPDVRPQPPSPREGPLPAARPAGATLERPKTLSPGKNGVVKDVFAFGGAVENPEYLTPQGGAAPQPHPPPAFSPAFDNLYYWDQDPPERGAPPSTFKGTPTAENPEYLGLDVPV

[3] = reduced viability of SK-BR-3 breast cancer cells – cell-based, 24 h, human, pilot screen (AID 572;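 active means viability at or below 10% of carrier control in both of two separate runs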;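 further: compound exposure lasted between 18 and 24 h rather than exactly 24 h; 100% = carrier-treated control wells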); settings: SK-BR-3 viability, CellTiter-Glo luminescence, at 10 µM, stronger effect = lower value
[4] = HUVEC growth inhibition – cell-based, human, primary screen (AID 575); settings: HUVEC proliferation, CellTiter-Glo luminescence, 72 h; at 10 µM; stronger effect = lower value;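 further: 100% = median of untreated cell wells with 0.1% DMSO on each plate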
Method in brief: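 system = HUVEC primary cells | amount = 1250 cells/well | buffer or medium = supplemented EBM, 2% fetal bovine serum | dosing = single-point 10 µM, DMSO 0.1% final | times = 72 h compound incubation | detection = CTG luminescence | read-out = % viability relative to median vehicle-well signal on each plate | control set = vehicle and MePR control wells | format = collagen-coated 384-well format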

[5] = H69AR cell proliferation blockers – human, duplicate replicates, primary screen (AID 580;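 active means viability at or under a set limit in both replicates, limit being median viability minus 3 SD, cut at about 48% in these data, passing the limit was not always enough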;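 further: 100% = mean luminescence of untreated wells and 0% = no signal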); settings: H69AR lung tumor cells viability, ATP luminescence, 72 h; at 10 µM; stronger effect = lower value
[6] = MRP1 drug-resistance reversers in H69AR cells – cell-based, doxorubicin co-treatment, pilot screen (AID 601;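 active means viability loss from added drug above about 55%, and viability with drug at most 40%, in both replicates, limit read from the data, passing the limit was not always enough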); settings: CellTiter-Glo, 72 h, at 10 µM; for differential viability (reversal): stronger effect = higher value
[7] = yeast transport mutant growth inhibition pilot in 384-well plates, post-Golgi transport modulator project (AID 636; in the data active means inhibition above about 31%); settings: absorbance 615 nm, about 18 h, stronger effect = higher value
[8] = growth suppression of yeast trafficking mutant, preliminary HTS, modulators of trafficking downstream of Golgi apparatus project, 1536-format plate, OD 615 nm (AID 637; in the data active means inhibition above about 30%); settings: yeast transport mutant growth, absorbance 615 nm, 18 h; stronger effect = higher value
[9] = H69AR cells + 2 uM doxorubicin, measured here: viability with 2 uM doxorubicin, stronger effect = lower value
[10] = H69AR cells, compound alone cytotoxicity

SMILES | viability [1] [%] | Her2 level [2] | viability [3] | viability [4] | viability [5] | differential viability (reversal) ([6]; H69AR cells + 2 uM doxorubicin) | viability [6, 9] [%] | viability [6, 10] [%] | inhibition [7] | inhibition [8]
COc1ccc(N2CC(C(=O)Nc3ccc(F)cc3F)CC2=O)cc1 (stereo not given) | 102 | 93.5% (inactive) | 102% (inactive) | 108% (inactive) | 96.6% (inactive) | 5.19% (inactive) | 91.4 | 96.6 | -3.47% (inactive) | 1.13% (inactive)
Cc1ccc(NC(=O)CCC(=O)O)cc1F | 106 | 82.5% (inactive) | 106% (inactive) | 88.8% (inactive) | 104% (inactive) | 12.2% (inactive) | 91.8 | 104 | -6.3% (inactive) | -2.7% (inactive)
CCN(CC)S(=O)(=O)c1ccc2c(c1)c(=O)c(C(=O)NCCOC)cn2C | 88.5 | 99.5% (inactive) | 88.5% (inactive) | 101% (inactive) | 83.1% (inactive) | -12.5% (inactive) | 95.6 | 83.1 | -5.95% (inactive) | -5.5% (inactive)
N#Cc1ccccc1NC(=O)CSc1nnc(-c2ccccc2)n1-c1ccccc1 | 81.5 | 83% (inactive) | 81.5% (inactive) | 102% (inactive) | 30.3% (active) | -63.4% (inactive) | 93.8 | 30.3 | 1.49% (inactive) | -0.32% (inactive)
O=C(Nn1c(C2CC2)nc2ccccc2c1=O)c1ccco1 | 109 | 108% (inactive) | 109% (inactive) | 93.9% (inactive) | 95.4% (inactive) | -0.5% (inactive) | 95.9 | 95.4 | -3.77% (inactive) | -6.39% (inactive)
COc1ccc(N2CCN(c3ncnc4c3cnn4-c3ccc(C)cc3C)CC2)cc1 | 81 | 72.5% (inactive) | 81% (inactive) | 87.1% (inactive) | 66.2% (inactive) | 46.8% (inactive) | 19.4 | 66.2 | -1.58% (inactive) | -1.29% (inactive)
COc1ccc(C(=O)Nc2cccc(C)c2)cc1S(=O)(=O)N1CCOCC1 | 100 | 83% (inactive) | 100% (inactive) | 108% (inactive) | 93.2% (inactive) | 7.64% (inactive) | 85.5 | 93.2 | -5% (inactive) | -5.71% (inactive)
COc1ccc(NC(=O)CN2CCN(S(=O)(=O)c3ccc(Cl)cc3)CC2)cc1 | 92 | 76% (inactive) | 92% (inactive) | 88% (inactive) | 81.8% (inactive) | -11.3% (inactive) | 93.1 | 81.8 | -6.18% (inactive) | -11% (inactive)
N#CC1=C(SCC(=O)c2cc3ccccc3oc2=O)NC(=O)C(C#N)C12CCCC2 (stereo not given) | 92 | 76% (inactive) | 92% (inactive) | 72.1% (inactive) | 86.5% (inactive) | 6.35% (inactive) | 80.1 | 86.5 | -3.2% (inactive) | 0.32% (inactive)
CCOC(=O)C1CCN(C(=O)C2(NC(=O)Nc3ccccc3Cl)CCCCC2)CC1 | 133 | 98% (inactive) | 133% (inactive) | 105% (inactive) | 87.9% (inactive) | 7.69% (inactive) | 80.2 | 87.9 | -1.95% (inactive) | -1.11% (inactive)
COc1ccccc1CNC(=O)N[C@@H](Cc1ccccc1)C(=O)O | 102 | 80% (inactive) | 102% (inactive) | 114% (inactive) | 93.2% (inactive) | 12.2% (inactive) | 81 | 93.2 | -5.81% (inactive) | 10.5% (inactive)
Cc1onc(-c2ccccc2Cl)c1C(=O)Nc1cccnc1 | 102 | 72% (inactive) | 102% (inactive) | 103% (inactive) | 95.6% (inactive) | 1.41% (inactive) | 94.2 | 95.6 | -7.57% (inactive) | -1.31% (inactive)
O=C(COc1ccccc1)Nc1nc2ccccc2[nH]1 | 91.5 | 93% (inactive) | 91.5% (inactive) | 92.5% (inactive) | 91.5% (inactive) | 5.92% (inactive) | 85.6 | 91.5 | -1.04% (inactive) | -3.93% (inactive)
COc1ccc(C2c3c(-c4ccccc4O)n[nH]c3C(=O)N2CCc2ccc(OC)c(OC)c2)cc1 (stereo not given) | 112 | 95.5% (inactive) | 112% (inactive) | 60.3% (inactive) | 68.5% (inactive) | 57.9% (active) | 10.6 | 68.5 | -2.89% (inactive) | 6.94% (inactive)
CCOc1nc(-c2ccccc2)ccc1-c1noc(-c2cccnc2)n1 | 76.5 | 90% (inactive) | 76.5% (inactive) | 124% (inactive) | 91.2% (inactive) | 4.83% (inactive) | 86.4 | 91.2 | -0.26% (inactive) | 0.33% (inactive)
COc1ccc(CNC(=O)c2cc3c(=O)n4ccccc4nc3n(Cc3ccco3)c2=N)cc1 | 114 | 97.5% (inactive) | 114% (inactive) | 105% (inactive) | 110% (inactive) | 33% (inactive) | 76.9 | 110 | -0.39% (inactive) | -5.08% (inactive)
COC(=O)Cc1csc(N)n1 | 95 | 82.5% (inactive) | 95% (inactive) | 90.1% (inactive) | 93% (inactive) | 4.79% (inactive) | 88.2 | 93 | 0.92% (inactive) | -3.27% (inactive)
CCOC(=O)C1CCN(c2c(N3CCCCCC3)c(=O)c2=O)CC1 | 97 | 100% (inactive) | 97% (inactive) | 87.9% (inactive) | 98% (inactive) | 0.92% (inactive) | 97.1 | 98 | -1.67% (inactive) | -0.33% (inactive)
Cc1cccc(-c2nc(CN3CCCC(C(=O)NC4CCCC4)C3)c(C)o2)c1 (stereo not given) | 86 | 86.5% (inactive) | 86% (inactive) | 72.3% (inactive) | 84.2% (inactive) | -11.2% (inactive) | 95.4 | 84.2 | 1.73% (inactive) | 2.9% (inactive)
CC(=O)NCCOc1cccc(OCCNC(C)=O)c1 | 94.5 | 122% (inactive) | 94.5% (inactive) | 103% (inactive) | 86.3% (inactive) | -5.34% (inactive) | 91.7 | 86.3 | 2.67% (inactive) | -3.17% (inactive)
